# Reference: ChEMBL document CHEMBL3297714, “Gigantol, a bibenzyl from Dendrobium draconis, inhibits the migratory behavior of non-small cell lung cancer cells” (J Nat Prod, 2014)
# Calls of active or inactive are those of the source. The calls are words filed in the database; no cut-off is given here.
# How the values were obtained:
# NCI-H460 [1] = test: Decrease in Cdc42 expression in human NCI-H460 cells at 0 to 20 uM for 24 hrs by Western blot analysis; format: functional, cell-based
# Method in brief: (§1)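 H460 cells were seeded at 5 × 10^5/well, left overnight, then exposed to 0−20 μM for 24 h. Lysis used Tris-HCl pH 7.5 buffer with Triton X-100, vanadate, NaF, PMSF and protease inhibitors, 40 min on ice. 60 μg protein per lane was run on 10% SDS-PAGE and blotted to nitrocellulose. Primary antibody overnight at 4 °C, then HRP secondary. Chemiluminescence, densitometry, β-actin loading control.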
# NCI-H460 [2] = test: Inhibition of human NCI-H460 cells migration at 10 uM after 24 hrs by wound healing assay; format: functional; conditions: NCI-H460, 24 h
# Method in brief: (§2)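 H460 cells were seeded at 2.5 × 10^5/well and grown to a monolayer, then scratched with a 1 mm tip and washed with PBS. They were kept in serum-free RPMI with 0−20 μM for 24 h, or ± 20 μM for 24, 48 and 72 h. The wound was photographed, and migration was calculated as the change in wound space divided by that of control. Mean ± SD, n = 4.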
# NCI-H460 [3] = test: Inhibition of human NCI-H460 cells migration at 5 uM after 24 hrs by Boyden chamber assay relative to control; format: functional
# Method in brief: (§3)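 For the Boyden chamber, H460 cells at 5 × 10^4/well were placed on the upper side of an 8 μm Transwell filter in RPMI with 0.1% FBS plus compound (0−20 μM) for 24 h, with 10% FBS below. Non-migrated cells were swabbed off, and underside cells were stained with 10 μg/mL Hoechst 33342 for 30 min and counted per field. n = 4.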
# NCI-H460 [4] = test: Inhibition of human NCI-H460 cells invasion at 0 to 20 uM by transwell assay; format: functional, cell-based; conditions: TDE = time-dependent effect
# Method in brief: (§4)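 Matrigel-coated Transwell inserts (8 μm pore) were seeded with H460 cells at 1.5 × 10^5/well in RPMI with 0.1% FBS plus compound (0−20 μM), with 10% FBS RPMI in the lower chamber, for 24 or 48 h. Cells that invaded the underside were stained with 10 μg/mL Hoechst 33342 for 30 min and counted per field by fluorescence microscopy. n = 4.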
# NCI-H460 [5] = test: Inhibition of human NCI-H460 cells migration at 5 uM after 24 hrs by wound healing assay; format: functional; conditions: NCI-H460, 24 h; method in brief: as §2
# NCI-H460 [6] = test: Induction of apoptosis in human NCI-H460 cells at 50 to 100 uM for 24 hrs by Hoechst-[…]/PI staining based fluorescence microscopic analysis; format: functional, cell-based
# Method in brief: (§5)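 They were stained with 10 μg/mL Hoechst 33342 plus 5 μg/mL propidium iodide for 30 min. Apoptotic (Hoechst-condensed) and necrotic (PI-positive) cells were scored by fluorescence microscopy as % versus untreated control.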
# [7] = target: RAC-alpha serine/threonine-protein kinase (Homo sapiens) (UniProt P31749); test: Inhibition of Akt phosphorylation at Ser473 in human NCI-H460 cells at 0 to 20 uM for 24 hrs by Western blot analysis; format: cell-based; method in brief: as §1
# NCI-H460 [8] = test: Inhibition of human NCI-H460 cells migration transfected with Cav-1 shRNA at 20 uM after 24 hrs by wound healing assay; format: functional, cell-based
# Method in brief: (§6)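 H460 cells were stably transfected (Lipofectamine 2000) with Cav-1 expression, Cav-1 shRNA or control plasmid, selected with antibiotic for 30 days and pooled, then passaged twice without G418. Confluent monolayers were scratched with a 1 mm tip and treated with 20 μM for 24 h. Wound-space change was expressed relative to untreated cells. n = 4.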
# NCI-H460 [9] = test: Inhibition of human NCI-H460 cells migration after 24 to 72 hrs by wound healing assay; format: functional, cell-based; method in brief: as §2
# NCI-H460 [10] = test: Inhibition of human NCI-H460 cells migration at 20 uM after 24 hrs by Boyden chamber assay relative to control; format: functional; method in brief: as §3
# NCI-H460 [11] = test: Induction of necrosis in human NCI-H460 cells at 50 to 100 uM for 24 hrs by Hoechst-[…]/PI staining based fluorescence microscopic analysis; format: functional, cell-based; method in brief: as §5
# NCI-H460 [12] = test: Cytotoxicity against human NCI-H460 cells assessed as cell viability for 24 hrs by MTT assay; format: functional, cell-based; conditions: NCI-H460, 24 h
# Method in brief: (§7)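 MTT was given for 4 h at 37 °C, formazan was solubilized in DMSO and absorbance taken at 570. Viability is % of untreated control. IC50 came from four independent experiments. n = 4.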
# NCI-H460 [13] = test: Cytotoxicity against human NCI-H460 cells assessed as cell viability at 0 to 20 uM for 12 to 72 hrs by MTT assay; format: functional, cell-based
# Method in brief: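 MTT was added for 4 h at 37 °C, formazan was dissolved in DMSO and read at 570. Viability is given as % of untreated cells. Mean ± SD, n = 4.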
# NCI-H460 [14] = test: Inhibition of human NCI-H460 cells migration at 10 uM after 24 hrs by Boyden chamber assay relative to control; format: functional; method in brief: as §3
# NCI-H460 [15] = test: Cytotoxicity against human NCI-H460 cells assessed as cell viability at < 20 uM for 24 hrs by MTT assay; format: functional, cell-based; method in brief: as §7
# NCI-H460 [16] = test: Cytotoxicity against human NCI-H460 cells assessed as cell viability at 500 uM for 24 hrs by MTT assay; format: functional; conditions: NCI-H460, 24 h, read-out: Activity; method in brief: as §7
# HaCaT = test: Cytotoxicity against human HaCaT cells assessed as cell migration at 0 to 20 uM after 24 hrs by wound healing assay; format: cell-based
# Method in brief: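 HaCat keratinocytes grown in DMEM with 10% FBS, 2 mM L-glutamine and penicillin/streptomycin. A confluent monolayer was scratched with a 1 mm tip, washed with PBS, and kept in serum-free medium with compound (0−20 μM) for 24 h. The wound was photographed, and the change in wound space was expressed relative to untreated cells.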
# NCI-H460 [17] = test: Effect on Fak expression in human NCI-H460 cells at 0 to 20 uM for 24 hrs by Western blot analysis; format: functional, cell-based; method in brief: as §1
# NCI-H460 [18] = test: Inhibition of human NCI-H460 cells invasion after 24 hrs by transwell assay; format: functional, cell-based; method in brief: as §4
# NCI-H460 [19] = test: Cytotoxicity against human NCI-H460 cells assessed as cell viability at 50 uM for 24 hrs by MTT assay; format: functional; conditions: NCI-H460, 24 h, read-out: Activity; method in brief: as §7
# NCI-H460 [20] = test: Decrease in filopodia protrussions in human NCI-H460 cells at 10 to 20 uM for 24 hrs by phalloidin staining based fluorescence microscopic analysis; format: functional, cell-based
# Method in brief: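 H460 cells were seeded at 5 × 10^4/well and treated 24 h (0−20 μM). Cells were fixed in 4% paraformaldehyde, permeabilized with 0.1% Triton X-100 and blocked with 0.2% BSA, then stained with rhodamine-phalloidin (1:100, 15 min) or Hoechst 33342. Filopodia per cell were counted by fluorescence microscopy relative to untreated cells.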
# [21] = target: Focal adhesion kinase 1 (Homo sapiens) (UniProt Q05397); test: Inhibition of Fak phosphorylation at Tyr397 in human NCI-H460 cells at 0 to 20 uM for 24 hrs by Western blot analysis; format: cell-based; method in brief: as §1
# NCI-H292 = test: Inhibition of human NCI-H292 cells migration at 0 to 20 uM after 24 hrs by wound healing assay; format: functional, cell-based
# Method in brief: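 NCI-H292 cells in RPMI-1640 with 10% FBS were grown to a confluent monolayer and scratched with a 1 mm tip. They were incubated in serum-free RPMI with 0−20 μM for 24 h. The change in wound space was measured from photographs relative to untreated cells.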
# NCI-H460 [22] = test: Cytotoxicity against human NCI-H460 cells assessed as cell viability at 100 uM for 24 hrs by MTT assay; format: functional; conditions: NCI-H460, 24 h, read-out: Activity; method in brief: as §7
# NCI-H460 [23] = test: Decrease in Cav-1 expression in human NCI-H460 cells at 0 to 20 uM for 24 hrs by Western blot analysis; format: functional, cell-based; method in brief: as §1
# NCI-H460 [24] = test: Inhibition of human NCI-H460 cells migration overexpressing Cav-1 at 20 uM after 24 hrs by wound healing assay; format: functional, cell-based; method in brief: as §6
# NCI-H460 [25] = test: Inhibition of human NCI-H460 cells migration at 20 uM after 24 hrs by wound healing assay; format: functional; conditions: NCI-H460, 24 h; method in brief: as §2
# NCI-H460 [26] = test: Inhibition of human NCI-H460 cells migration at 20 uM by wound healing assay; format: functional, cell-based; conditions: TDE = time-dependent effect; method in brief: as §2
# NCI-H460 [27] = test: Effect on unphosphorylated Akt level in human NCI-H460 cells at 0 to 20 uM for 24 hrs by Western blot analysis; format: functional, cell-based; method in brief: as §1
# Sequence of Focal adhesion kinase 1 (Homo sapiens) (Q05397 2-1052 limits assumed): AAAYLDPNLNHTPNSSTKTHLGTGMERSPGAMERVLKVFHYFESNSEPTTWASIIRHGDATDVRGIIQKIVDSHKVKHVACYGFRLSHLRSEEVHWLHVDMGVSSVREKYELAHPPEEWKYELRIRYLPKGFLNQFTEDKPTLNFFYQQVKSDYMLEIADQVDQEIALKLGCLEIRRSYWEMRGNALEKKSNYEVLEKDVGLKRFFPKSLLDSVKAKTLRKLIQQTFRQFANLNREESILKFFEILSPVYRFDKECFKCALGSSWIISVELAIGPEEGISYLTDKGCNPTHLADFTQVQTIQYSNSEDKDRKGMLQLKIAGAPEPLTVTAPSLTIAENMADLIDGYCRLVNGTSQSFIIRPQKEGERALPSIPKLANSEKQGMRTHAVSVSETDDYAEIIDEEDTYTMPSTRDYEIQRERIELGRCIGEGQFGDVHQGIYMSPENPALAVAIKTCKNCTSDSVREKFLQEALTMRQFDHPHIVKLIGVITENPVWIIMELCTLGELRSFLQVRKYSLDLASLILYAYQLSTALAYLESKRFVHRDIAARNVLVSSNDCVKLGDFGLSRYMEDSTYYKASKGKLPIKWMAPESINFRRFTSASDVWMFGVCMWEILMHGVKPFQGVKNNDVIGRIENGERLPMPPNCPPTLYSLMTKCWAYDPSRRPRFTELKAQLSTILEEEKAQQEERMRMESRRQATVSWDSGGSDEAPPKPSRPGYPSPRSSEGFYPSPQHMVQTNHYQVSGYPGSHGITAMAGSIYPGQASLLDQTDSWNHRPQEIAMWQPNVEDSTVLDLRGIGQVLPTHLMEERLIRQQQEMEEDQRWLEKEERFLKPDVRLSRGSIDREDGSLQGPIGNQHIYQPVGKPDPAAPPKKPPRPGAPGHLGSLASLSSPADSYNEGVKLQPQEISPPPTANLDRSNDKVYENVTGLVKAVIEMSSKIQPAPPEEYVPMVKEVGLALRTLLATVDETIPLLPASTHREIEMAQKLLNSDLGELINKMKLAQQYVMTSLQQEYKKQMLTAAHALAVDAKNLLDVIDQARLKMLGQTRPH
# Sequence of RAC-alpha serine/threonine-protein kinase (Homo sapiens) (P31749 whole entry): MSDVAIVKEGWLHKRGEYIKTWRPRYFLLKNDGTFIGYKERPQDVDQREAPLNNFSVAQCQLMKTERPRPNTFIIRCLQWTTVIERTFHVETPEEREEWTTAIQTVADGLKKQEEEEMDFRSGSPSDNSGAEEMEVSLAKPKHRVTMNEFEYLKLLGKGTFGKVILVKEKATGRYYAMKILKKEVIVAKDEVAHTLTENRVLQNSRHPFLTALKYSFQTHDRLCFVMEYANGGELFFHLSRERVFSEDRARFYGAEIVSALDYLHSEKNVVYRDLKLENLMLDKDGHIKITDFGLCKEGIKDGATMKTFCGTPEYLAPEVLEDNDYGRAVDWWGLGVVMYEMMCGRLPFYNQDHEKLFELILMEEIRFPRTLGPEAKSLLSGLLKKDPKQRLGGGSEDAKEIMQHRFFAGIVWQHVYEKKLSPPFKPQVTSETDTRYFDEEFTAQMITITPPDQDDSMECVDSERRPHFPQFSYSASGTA
compound,measurement,setting,value
COc1cc(O)cc(CCc2ccc(O)c(OC)c2)c1 [GIGANTOL],inhibition,NCI-H460 [1],Active
same,inhibition at 10 µM,NCI-H460 [2],50%
same,fold change (FC),NCI-H460 [3],0.7
same,inhibition,NCI-H460 [4],tde
same,inhibition at 5 µM,NCI-H460 [5],30%
same,Activity,NCI-H460 [6],Active
same,inhibition,[7],Active
same,inhibition,NCI-H460 [8],Active
same,inhibition,NCI-H460 [9],Dose-dependent effect
same,fold change (FC),NCI-H460 [10],0.3
same,Activity,NCI-H460 [11],inactive
same,IC50,NCI-H460 [12],248 µM
same,Activity,NCI-H460 [13],inactive
same,fold change (FC),NCI-H460 [14],0.4
same,Activity,NCI-H460 [15],inactive
same,viability at 500 µM,NCI-H460 [16],20%
same,Activity,HaCaT,Non-toxic
same,Activity,NCI-H460 [17],inactive
same,inhibition,NCI-H460 [18],Dose-dependent effect
same,viability at 50 µM,NCI-H460 [19],83%
same,inhibition,NCI-H460 [20],Active
same,Activity,[21],inactive
same,inhibition,NCI-H292,Active
same,viability at 100 µM,NCI-H460 [22],80%
same,inhibition,NCI-H460 [23],Active
same,inhibition,NCI-H460 [24],Active
same,inhibition at 20 µM,NCI-H460 [25],70%
same,inhibition,NCI-H460 [26],tde
same,Activity,NCI-H460 [27],inactive
